# Measured values published in ChEMBL document CHEMBL4052652, “Development of WNK signaling inhibitors as a new class of antihypertensive drugs” (Bioorg Med Chem, 2017).
# The source made the active and inactive calls. The rule behind the calls is not given here.
# Legend:
# [1] = molecular target: STE20/SPS1-related proline-alanine-rich protein kinase (Rattus norvegicus, UniProt O88506); assay: Inhibition of TAMRA-labelled WNK4 binding to recombinant rat C-terminal GST-fused SPAK (452 to 553 residues) expressed in Escherichia coli BL21 measured for 15 secs by FCS assay
# Method in brief: (§1)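 GST-fused rat SPAK CCT (residues 452–553) expressed in E. coli BL21 with IPTG induction for 16 h at 28°C, then glutathione-affinity purified. TAMRA-labelled WNK4 RFQV peptide (2.7 nM final) incubated with 0.5 µM GST–SPAK-CCT in PBS with 0.05% Tween 20 and 1% DMSO for 30 min at 25°C. An AFQV-mutant peptide served as negative control. Binding read by FCS with 15 s acquisition, five measurements per sample, and IC50 calculated from the data.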
# Mus musculus [2] = assay: In-vivo inhibition of WNK signaling pathway in C57BL/6 mouse assessed as reduction in NKCC1 phosphorylation at 5 to 20 mg/kg, ip after 90 mins by immunoblotting analysis; format: functional, organism-based
# Method in brief: (§2)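 Male-unspecified C57BL/6 mice, 10 weeks old, given a single ip injection of 5, 10 or 20 mg/kg in 100 µL DMSO, with DMSO-alone controls. Kidneys taken 90 min later and homogenized in ice-cold 1% Triton X-100 buffer. Nuclear fraction removed, lysate denatured at 60°C for 20 min, and protein measured by Bradford. Total and phospho forms of SPAK, NCC (pSer71), NKCC1 (pThr206) and NKCC2 detected by quantitative immunoblotting.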
# Mus musculus [3] = assay: In-vivo inhibition of WNK signaling pathway in ip dosed C57BL/6 mouse assessed as reduction in phosphorylated NCC level after 90 mins by immunoblotting analysis; format: functional, organism-based; method in brief: as §2
# HEK-293T [4] = assay: Cytotoxicity against HEK293T cells at 100 uM after 40 hrs by CCK8 assay; format: cell-based; settings: human
# Mus musculus [5] = assay: In-vivo inhibition of WNK signaling pathway in C57BL/6 mouse assessed as reduction in NKCC2 phosphorylation at 5 to 20 mg/kg, ip after 90 mins by immunoblotting analysis; format: functional, organism-based; method in brief: as §2
# HEK-293T [6] = assay: Cytotoxicity against HEK293T cells after 40 hrs by CCK8 assay; format: cell-based; settings: Homo sapiens
# [7] = molecular target: STE20/SPS1-related proline-alanine-rich protein kinase (Rattus norvegicus) (UniProt O88506); assay: Inhibition of TAMRA-labelled WNK4 binding to recombinant rat C-terminal GST-fused SPAK (452 to 553 residues) expressed in Escherichia coli BL21 at > 10^-5 M measured for 15 secs by FCS assay; method in brief: as §1
SMILES,IC50 [1],also measured
CCOc1ccc2nc3cc(NC(=O)c4cccc(C#N)c4)ccc3c(N)c2c1,2.6 µM,–
CCOc1ccc2nc3cc(NCc4ccco4)ccc3c(N)c2c1,15.4 µM,IC50 (HEK-293T [6]): 4.2 µM
CCOc1ccc2nc3cc(NCc4ccccc4)ccc3c(N)c2c1,35.6 µM,–
CCOc1ccc2nc3cc(NCc4ccc(OC)cc4OC)ccc3c(N)c2c1,21.1 µM,–
CCOc1ccc2nc3cc(NC(=O)c4ccc(C#N)cc4)ccc3cc2c1,–,inhibition [7]: inactive
CCOc1ccc2nc3cc(NC(=O)c4ccc(F)cc4)ccc3c(N)c2c1,36.9 µM,–
CCOc1ccc2nc3cc(NC(=O)c4cccc([N+](=O)[O-])c4)ccc3c(N)c2c1,3.9 µM,–
CCOc1ccc2nc3cc(NC(=O)c4ccc(C#N)cc4)ccc3c(Oc3ccccc3)c2c1,–,inhibition [7]: inactive
CCOc1ccc2nc3cc(NC(=O)c4ccc5ccccc5c4)ccc3c(N)c2c1,7.6 µM,–
N#Cc1ccc(NC(=O)Nc2ccc3c(N)c4cc(O)ccc4nc3c2)cc1,2.6 µM,–
CCOc1ccc2nc3cc(NC(=O)c4ccc(C(=O)OC)cc4)ccc3c(N)c2c1,–,inhibition [7]: inactive
CCOc1ccc2nc3cc(NCc4cccs4)ccc3c(N)c2c1,53.5 µM,–
CCOc1ccc2nc3cc(NC(=O)c4ccc(Cl)cc4)ccc3c(N)c2c1,49 µM,–
CCOc1ccc2nc3cc(NC(C)=O)ccc3c(N)c2c1,–,inhibition [7]: inactive

# Second part, led by results:
IC50 [1],SMILES,also measured
20.9 µM,CCOc1ccc2nc3cc(NC(=O)c4ccc([N+](=O)[O-])cc4)ccc3c(N)c2c1,–
8.2 µM,CCOc1ccc2nc3cc(NC(=O)c4ccco4)ccc3c(N)c2c1,–
4.8 µM,COc1ccc2nc3cc(NC(=O)Nc4ccc(C#N)cc4)ccc3c(N)c2c1,inhibition (Mus musculus [2]): Active; inhibition (Mus musculus [3]): Dose-dependent effect; Activity (HEK-293T [4]): Non-Toxic; inhibition (Mus musculus [5]): Active
28.2 µM,CCOc1ccc2nc3cc(NC(=O)c4ccccc4)ccc3c(N)c2c1,–
> 100 µM,CCOc1ccc2nc3cc(NC(=O)c4cc(C(F)(F)F)cc(C(F)(F)F)c4)ccc3c(N)c2c1,–
6.9 µM,CCOc1ccc2nc3cc(NC(=O)c4ccc(C#N)cc4)ccc3c(N)c2c1,inhibition (Mus musculus [2]): Active; inhibition (Mus musculus [3]): Dose-dependent effect; inhibition (Mus musculus [5]): Active; IC50 (HEK-293T [6]): 25 µM
